Experimental data: ChEMBL document CHEMBL1126990, “Design and synthesis of 18F-labeled neurotoxic analogs of MPTP” (J Med Chem, 1993)

Tests used:
Mus musculus [1] = species: Mus musculus; test: Biodistribution of [18F]-radiolabeled compound in the mouse kidney after 30 minutes (average uptake in (%injected dose)/(% body weight); assay type: ADME, organism-based; conditions: in vivo, 0.5 h
Method in brief: (§1)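 Adult male C57 Black mice (about 20 g), anesthetized with 1 mg sodium pentobarbital ip, given 0.1 mL (~0.05 mCi) tracer via tail vein. Killed by cervical dislocation at set times (5–90 min). Organs sampled, counted, weighed. Injected dose measured against weighed standards, minus residual tail activity. %id/g multiplied by body weight gives normalized uptake. Mean ± SD, N = 3 (N = 2 at 5 min).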

Mus musculus [2] = species: Mus musculus; test: Biodistribution of [18F]-radiolabeled compound in the mouse blood after 5 minutes (average uptake in (%injected dose)/(% body weight); assay type: ADME, organism-based; conditions: in vivo; method in brief: as §1
Mus musculus [3] = species: Mus musculus; test: Biodistribution of [18F]-radiolabeled compound in the mouse lung after 60 minutes (average uptake in (%injected dose)/(% body weight); assay type: ADME, organism-based; conditions: in vivo, 1 h; method in brief: as §1
Mus musculus [4] = species: Mus musculus; test: Biodistribution of [18F]-radiolabeled compound in the mouse muscle after 60 minutes (average uptake in (%injected dose)/(% body weight); assay type: ADME, organism-based, Muscle tissue; conditions: in vivo, 1 h; method in brief: as §1
Mus musculus [5] = species: Mus musculus; test: Biodistribution of [18F]-radiolabeled compound in the mouse intestine after 30 min (average uptake in (%injected dose)/(% body weight); assay type: ADME, organism-based; conditions: in vivo, 0.5 h; method in brief: as §1
Mus musculus [6] = species: Mus musculus; test: Biodistribution of [18F]-radiolabeled compound in the mouse kidney after 5 minutes (average uptake in (%injected dose)/(% body weight); assay type: ADME, organism-based; conditions: in vivo; method in brief: as §1
Mus musculus [7] = species: Mus musculus; test: Biodistribution of [18F]-radiolabeled compound in the mouse spleen after 5 minutes (average uptake in (%injected dose)/(% body weight); assay type: ADME, organism-based; conditions: in vivo; method in brief: as §1
Mus musculus [8] = species: Mus musculus; test: Biodistribution of [18F]-radiolabeled compound in the mouse brain after 90 minutes (average uptake in (%injected dose)/(% body weight); assay type: ADME, organism-based; conditions: in vivo, 1.5 h; method in brief: as §1
Mus musculus [9] = species: Mus musculus; test: Biodistribution of [18F]-radiolabeled compound in the mouse intestine after 60 minutes (average uptake in (%injected dose)/(% body weight); assay type: ADME, organism-based; conditions: in vivo, 1 h; method in brief: as §1
Mus musculus [10] = species: Mus musculus; test: Biodistribution of [18F]-radiolabeled compound in the mouse lung after 5 minutes (average uptake in (%injected dose)/(% body weight); assay type: ADME, organism-based; conditions: in vivo; method in brief: as §1
Mus musculus [11] = species: Mus musculus; test: Biodistribution of [18F]-radiolabeled compound in the mouse brain after 15 minutes (average uptake in (%injected dose)/(% body weight); assay type: ADME, organism-based; conditions: in vivo, 0.25 h; method in brief: as §1
Mus musculus [12] = species: Mus musculus; test: Biodistribution of [18F]-radiolabeled compound in the mouse liver after 30 minutes (average uptake in (%injected dose)/(% body weight); assay type: ADME, organism-based; conditions: in vivo, 0.5 h; method in brief: as §1
Mus musculus [13] = species: Mus musculus; test: Biodistribution of [18F]-radiolabeled compound in the mouse kidney after 15 minutes (average uptake in (%injected dose)/(% body weight); assay type: ADME, organism-based; conditions: in vivo, 0.25 h; method in brief: as §1
Mus musculus [14] = species: Mus musculus; test: Biodistribution of [18F]-radiolabeled compound in the mouse liver after 90 minutes (average uptake in (%injected dose)/(% body weight); assay type: ADME, organism-based; conditions: in vivo, 1.5 h; method in brief: as §1
Mus musculus [15] = species: Mus musculus; test: Biodistribution of [18F]-radiolabeled compound in the mouse spleen after 60 minutes (average uptake in (%injected dose)/(% body weight); assay type: ADME, organism-based; conditions: in vivo, 1 h; method in brief: as §1
Mus musculus [16] = species: Mus musculus; test: Biodistribution of [18F]-radiolabeled compound in the mouse brain after 30 minutes (average uptake in (%injected dose)/(% body weight); assay type: ADME, organism-based; conditions: in vivo, 0.5 h; method in brief: as §1
Mus musculus [17] = species: Mus musculus; test: Biodistribution of [18F]-radiolabeled compound in the mouse blood after 15 minutes (average uptake in (%injected dose)/(% body weight); assay type: ADME, organism-based; conditions: in vivo, 0.25 h; method in brief: as §1
Mus musculus [18] = species: Mus musculus; test: Biodistribution of [18F]-radiolabeled compound in the mouse lung after 15 minutes (average uptake in (%injected dose)/(% body weight); assay type: ADME, organism-based; conditions: in vivo, 0.25 h; method in brief: as §1
Mus musculus [19] = species: Mus musculus; test: Biodistribution of [18F]-radiolabeled compound in the mouse heart after 60 minutes (average uptake in (%injected dose)/(% body weight); assay type: ADME, organism-based; conditions: in vivo, 1 h; method in brief: as §1
Mus musculus [20] = species: Mus musculus; test: Biodistribution of [18F]-radiolabeled compound in the mouse bone after 15 minutes (average uptake in (%injected dose)/(% body weight); assay type: ADME, organism-based, Bone element; conditions: in vivo, 0.25 h; method in brief: as §1
Mus musculus [21] = species: Mus musculus; test: Biodistribution of [18F]-radiolabeled compound in the mouse lung after 30 minutes (average uptake in (%injected dose)/(% body weight); assay type: ADME, organism-based; conditions: in vivo, 0.5 h; method in brief: as §1
Mus musculus [22] = species: Mus musculus; test: Biodistribution of [18F]-radiolabeled compound in the mouse intestine after 90 minutes (average uptake in (%injected dose)/(% body weight); assay type: ADME, organism-based; conditions: in vivo, 1.5 h; method in brief: as §1
Mus musculus [23] = species: Mus musculus; test: Biodistribution of [18F]-radiolabeled compound in the mouse liver after 5 minutes (average uptake in (%injected dose)/(% body weight); assay type: ADME, organism-based; conditions: in vivo; method in brief: as §1
Mus musculus [24] = species: Mus musculus; test: Biodistribution of [18F]-radiolabeled compound in the mouse lung after 90 minutes (average uptake in (%injected dose)/(% body weight); assay type: ADME, organism-based; conditions: in vivo, 1.5 h; method in brief: as §1
Mus musculus [25] = species: Mus musculus; test: Biodistribution of [18F]-radiolabeled compound in the mouse spleen after 90 minutes (average uptake in (%injected dose)/(% body weight); assay type: ADME, organism-based; conditions: in vivo, 1.5 h; method in brief: as §1
Mus musculus [26] = species: Mus musculus; test: Biodistribution of [18F]-radiolabeled compound in the mouse liver after 15 minutes (average uptake in (%injected dose)/(% body weight); assay type: ADME, organism-based; conditions: in vivo, 0.25 h; method in brief: as §1

`CN1CC=C(c2ccccc2CF)CC1` was tested, and the Time (Mus musculus [1]) was 1.36 min, the Time (Mus musculus [2]) was 0.67 min and the Time (Mus musculus [3]) was 1.6 min. The Time (Mus musculus [4]) was 0.3 min, the Time (Mus musculus [5]) was 1.06 min and the Time (Mus musculus [6]) was 4.04 min. The Time (Mus musculus [7]) was 1.37 min, the Time (Mus musculus [8]) was 0.76 min and the Time (Mus musculus [9]) was 0.88 min. The Time (Mus musculus [10]) was 6.33 min, the Time (Mus musculus [11]) was 0.82 min and the Time (Mus musculus [12]) was 1.36 min. It also gave a Time (Mus musculus [13]) of 2.64 min, a Time (Mus musculus [14]) of 0.778 min and a Time (Mus musculus [15]) of 0.93 min. The Time (Mus musculus [16]) was 0.68 min, the Time (Mus musculus [17]) was 0.66 min and the Time (Mus musculus [18]) was 3.83 min. For the same molecule, the Time (Mus musculus [19]) was 1.88 min, the Time (Mus musculus [20]) was 1.58 min and the Time (Mus musculus [21]) was 2.54 min. For the same molecule, the Time (Mus musculus [22]) was 2.32 min, the Time (Mus musculus [23]) was 2.3 min and the Time (Mus musculus [24]) was 1.46 min. It also gave a Time (Mus musculus [25]) of 0.95 min and a Time (Mus musculus [26]) of 2.33 min.
